Assay outcomes deposited in PubChem BioAssay by The Scripps Research Institute Molecular Screening Center.
PLCb3 inh: human PLC-beta3 inhibitors, primary screen, biochemical, fluorescence. 1-phosphatidylinositol 4,5-bisphosphate phosphodiesterase beta-3 (Homo sapiens), Q01970. Purified PLC-beta3, fluorogenic substrate. inhibition, % at 12.2 µM. 370,000 tested, 0.18% active. AID 720704, 2013;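 also: 0% = median of compound wells on plate and 100% = full blocker control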
sPLA2-III inh: human group III sPLA2 inhibitors, primary screen, biochemical, QFRET, BODIPY PC-A2 liposome substrate. Group 3 secretory phospholipase A2 (Homo sapiens), Q9NZ20. QFRET BODIPY PC-A2 liposome hydrolysis, fluorescence. inhibition, % at 12.2 µM. 370,000 tested, 0.56% active. AID 743126, 2013;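 active = inhibition above mean plus 3 SD of compounds lying within the high and low control bounds, cut at about 19% in these data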;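 also: 0% = median of test compound wells and 100% = no enzyme DMSO wells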
Tb MetRS inh: T. brucei MetRS inhibitors, primary screen, biochemical, luminescence | purified T. brucei MetRS, ATP depletion, Kinase-Glo luminescence | inhibition, % at 11.9 µM | 360,000 tested, 0.4% active | AID 624268, 2012;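 active = inhibition above a per-plate cutoff of the control wells' mean inhibition plus 3 SD, cut at about 5.5% in these data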;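 also: 0% = DMSO wells median and 100% = median of wells with control inhibitor compound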
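Assay system: T. brucei methionyl-tRNA synthetase, purified | Medium: HEPES buffer with MgCl2, KCl, DTT, spermine, BSA, pyrophosphatase | Compound: 11.9 µM single point | Incubation: 15 min enzyme-compound preincubation, 2 h reaction, 10 min detection, 25 °C | Measured by: Kinase-Glo luciferase luminescence reporting remaining unconsumed ATP | Measure: % inhibition normalized to control-well medians | Replication: Singlicate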
PLC-gamma1 inh: PLC-gamma1 enzyme inhibitors, primary screen, biochemical, fluorescence, purified enzyme; 370,000 tested, 0.84% active; AID 720700, 2013; inhibition, % at 12.2 µM; fluorogenic substrate; in the data active = inhibition above about 9.5%
Target sequence (P19174 whole entry, looked up): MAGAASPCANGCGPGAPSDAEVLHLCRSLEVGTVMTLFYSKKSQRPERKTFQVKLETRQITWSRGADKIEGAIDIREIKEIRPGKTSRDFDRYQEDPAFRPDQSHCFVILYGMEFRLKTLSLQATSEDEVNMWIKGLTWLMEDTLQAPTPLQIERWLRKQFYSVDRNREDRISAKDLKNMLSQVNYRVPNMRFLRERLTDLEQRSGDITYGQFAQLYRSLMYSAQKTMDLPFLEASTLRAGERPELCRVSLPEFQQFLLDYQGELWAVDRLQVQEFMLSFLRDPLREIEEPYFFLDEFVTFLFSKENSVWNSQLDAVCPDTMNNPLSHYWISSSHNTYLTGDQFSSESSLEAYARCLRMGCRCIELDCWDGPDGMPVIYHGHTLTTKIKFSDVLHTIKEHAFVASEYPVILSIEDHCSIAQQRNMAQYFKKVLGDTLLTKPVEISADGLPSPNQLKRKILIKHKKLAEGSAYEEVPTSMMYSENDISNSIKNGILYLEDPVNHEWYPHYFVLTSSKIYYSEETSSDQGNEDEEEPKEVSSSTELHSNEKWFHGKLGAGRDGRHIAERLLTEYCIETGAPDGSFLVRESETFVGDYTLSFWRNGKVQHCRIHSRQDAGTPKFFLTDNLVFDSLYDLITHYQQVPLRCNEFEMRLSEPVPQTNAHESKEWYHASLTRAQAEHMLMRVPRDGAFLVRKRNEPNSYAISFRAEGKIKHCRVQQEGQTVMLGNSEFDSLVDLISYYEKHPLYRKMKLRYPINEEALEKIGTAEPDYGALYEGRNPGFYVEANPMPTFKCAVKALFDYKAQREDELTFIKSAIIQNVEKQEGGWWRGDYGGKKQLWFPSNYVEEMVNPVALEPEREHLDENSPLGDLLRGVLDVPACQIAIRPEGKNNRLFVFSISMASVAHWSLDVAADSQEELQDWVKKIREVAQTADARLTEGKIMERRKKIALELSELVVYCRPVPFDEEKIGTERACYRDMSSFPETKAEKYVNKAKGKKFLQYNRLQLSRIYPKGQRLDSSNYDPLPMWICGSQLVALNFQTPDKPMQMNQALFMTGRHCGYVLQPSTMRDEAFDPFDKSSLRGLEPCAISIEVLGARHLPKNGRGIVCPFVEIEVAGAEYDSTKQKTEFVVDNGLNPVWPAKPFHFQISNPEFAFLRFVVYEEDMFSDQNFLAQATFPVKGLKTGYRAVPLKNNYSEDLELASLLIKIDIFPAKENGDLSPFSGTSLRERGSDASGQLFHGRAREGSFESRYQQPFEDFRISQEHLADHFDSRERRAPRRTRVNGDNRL
PLCg1 ctr: PLC-gamma1 enzyme inhibitors, counter-screen for PLC-beta3 inhibitor project, biochemical, fluorescence; inhibition, % at 12.3 µM; purified PLC-gamma1, fluorogenic substrate; 3,300 tested, 3.1% active; shares compounds with PLC-gamma1 inh; in the data active = inhibition above about 9.5%
PLCbeta3 conf: PLC-beta3 inhibitor confirmation, biochemical, fluorescence, purified enzyme; AID 743261, 2014; 3,300 tested, 1% active; inhibition, % at 12.3 µM; fluorogenic substrate fluorescence; shares compounds with PLC-gamma1 inh
The depositor's hits bear a star. Only some compounds are listed: those with a hit (about 1.9% of all), similar ones and a draw of the others. Rule as the data show it, unless noted: active = inhibition above about 11%; inactive = the rest.

Screening CCOC(=O)CC[C@H]1CC[C@]2(CCCN(Cc3ccccc3)C2)O1 returned PLCb3 inh -3, sPLA2-III inh 7 and PLC-gamma1 inh 3.
COc1ccc(-c2noc3c2-c2nc(C(C)C)sc2CC3)cc1 was read as PLCb3 inh 1, sPLA2-III inh 2, Tb MetRS inh 0, PLC-gamma1 inh 11*, PLCg1 ctr -6 and PLCbeta3 conf -4.
`COC(=O)c1cn(C)c2ccc(S(=O)(=O)N(C)C3CCCCC3)cc2c1=O` gave PLCb3 inh 8, sPLA2-III inh 1, Tb MetRS inh 0, PLC-gamma1 inh 11*, PLCg1 ctr 1 and PLCbeta3 conf 2.
For CC(C)c1ccccc1NC(=O)[C@@H]1CCCN1S(=O)(=O)c1cccc2cccnc12 the results were PLCb3 inh 2, sPLA2-III inh 3 and PLC-gamma1 inh 3.
`CC(/C=C/c1ccc2c(c1)OCO2)=N/NC(=O)c1ccncc1` gave PLCb3 inh -32, sPLA2-III inh -3, Tb MetRS inh 4 and PLC-gamma1 inh -21.
Screening COc1ccc(S(=O)(=O)NCC(=O)NCc2cc(=O)n(C)c(=O)n2C)cc1C returned PLCb3 inh -5, sPLA2-III inh 13, Tb MetRS inh 0, PLC-gamma1 inh 9.9*, PLCg1 ctr -5 and PLCbeta3 conf 1.
Cc1ccc([N+](=O)[O-])cc1-c1[nH]c(-c2ccc(O)c(O)c2)nc1-c1ccccc1 was read as PLCb3 inh 7, sPLA2-III inh 13, Tb MetRS inh 1, PLC-gamma1 inh 9.7*, PLCg1 ctr 4 and PLCbeta3 conf 7.
`O=C(/C=C/c1ccc([N+](=O)[O-])cc1)c1cccs1` gave PLCb3 inh -6, sPLA2-III inh 1, Tb MetRS inh 0 and PLC-gamma1 inh 7.
Screening Cc1ccc(S(=O)(=O)Nc2ccc3c(c2)CCC3)cc1C returned PLCb3 inh -3, sPLA2-III inh 8, Tb MetRS inh 0, PLC-gamma1 inh 13*, PLCg1 ctr 1 and PLCbeta3 conf 0.
For O=C(CSc1nc2ccccc2[nH]1)NCc1ccccc1 the results were PLCb3 inh -2, sPLA2-III inh 1, Tb MetRS inh 1, PLC-gamma1 inh 14*, PLCg1 ctr 4 and PLCbeta3 conf 5.
CC1=CCn2c(=O)c3ccccc3c(=O)n2C1 was read as PLCb3 inh 1, sPLA2-III inh 0, Tb MetRS inh 0, PLC-gamma1 inh 11*, PLCg1 ctr 8 and PLCbeta3 conf 2.
O=C1OCC2=C1C(c1ccccc1)CC(=O)N2c1ccc(F)cc1 (stereo not given) was read as PLCb3 inh 2, sPLA2-III inh -5, Tb MetRS inh 0, PLC-gamma1 inh 11*, PLCg1 ctr 0 and PLCbeta3 conf 2.
For CCOC(=O)CCCCCC(=O)Nc1ccc2c(c1)C(=O)N([C@H](C)CO)C[C@@H](C)[C@@H](CN(C)C(=O)CCC(F)(F)F)OCCCC[C@H](C)O2 the results were PLCb3 inh 5, sPLA2-III inh -8, Tb MetRS inh 0, PLC-gamma1 inh 12*, PLCg1 ctr -11 and PLCbeta3 conf -3.
For CN(c1ccc(C(=O)Nc2ccc(Cl)cn2)cc1)S(=O)(=O)c1ccccc1 the results were PLCb3 inh -9, sPLA2-III inh -15, Tb MetRS inh -1 and PLC-gamma1 inh 0.
`O=[N+]([O-])c1ccc(Nc2ccc(Cl)cc2)nc1` gave PLCb3 inh -20, sPLA2-III inh -3, Tb MetRS inh 0 and PLC-gamma1 inh -18.
`CCN(CC)CCNC(=O)C1(O)c2cc(Br)ccc2NC(=O)N1c1ccc(Cl)cc1` (stereo not given) gave PLCb3 inh 7, sPLA2-III inh 3, Tb MetRS inh 1, PLC-gamma1 inh 12*, PLCg1 ctr -5 and PLCbeta3 conf -2.
`COC(=O)[C@]12CCCCC=C1N(Cc1ccc(OC)cc1)C(=O)[C@@H]2CC(=O)NCc1ccc(C)o1` gave PLCb3 inh 2, sPLA2-III inh -16 and PLC-gamma1 inh 2.
For CC(C)(C)OC(=O)/C=C/[C@@H](CCCCl)Sc1ccc(C(C)(C)C)cc1 the results were PLCb3 inh -1, sPLA2-III inh -5 and PLC-gamma1 inh 1.
Screening CSc1nc(N)c(C(=O)NC2CCCCC2)s1 returned PLCb3 inh -3, sPLA2-III inh 14, Tb MetRS inh -1, PLC-gamma1 inh 12*, PLCg1 ctr 9.6* and PLCbeta3 conf 5.
`COC(=O)C1CN(Cc2cn(Cc3ccc(C)cc3)nn2)CCS(=O)(=O)N1Cc1ccc(Cl)cc1` (stereo not given) gave PLCb3 inh -1, sPLA2-III inh -7 and PLC-gamma1 inh 4.
Screening Cc1ccc(CNC(=O)CN(c2cccc([N+](=O)[O-])c2)S(C)(=O)=O)cc1 returned PLCb3 inh 3, sPLA2-III inh -10, Tb MetRS inh 0, PLC-gamma1 inh 11*, PLCg1 ctr -2 and PLCbeta3 conf -3.
Screening O=C(NCc1cccc(C(F)(F)F)c1)c1c[nH]c(=O)s1 returned PLCb3 inh 1, sPLA2-III inh -3, Tb MetRS inh 1 and PLC-gamma1 inh -1.
Screening Nc1cc(Cl)ccc1Oc1ccc2ccccc2c1 returned PLCb3 inh -5, sPLA2-III inh 4, Tb MetRS inh -1, PLC-gamma1 inh 14*, PLCg1 ctr -2 and PLCbeta3 conf -5.
For NC(=O)CC[C@H](NC(=O)c1ccc(F)cc1)C(=O)OCC(=O)NCc1ccc(F)cc1 the results were PLCb3 inh 4, sPLA2-III inh 7, Tb MetRS inh 1, PLC-gamma1 inh 10*, PLCg1 ctr -2 and PLCbeta3 conf -2.
CCOc1ccc(CNc2nc3ccccc3n2CCN2CCOCC2)cc1 was read as PLCb3 inh 8, sPLA2-III inh -5, Tb MetRS inh 1 and PLC-gamma1 inh 9.
For COc1ccc(-n2c(SCC(=O)Nc3ccc(OCc4ccccc4)cc3)nnc2-c2ccc(C)cc2)cc1 the results were PLCb3 inh 0, sPLA2-III inh 0 and PLC-gamma1 inh 4.
`CCN(CC)S(=O)(=O)c1ccc(C(C)NCC(=O)Nc2ccccc2C(=O)NC2CC2)cc1` (stereo not given) gave PLCb3 inh -5, sPLA2-III inh 4, Tb MetRS inh 0, PLC-gamma1 inh 10*, PLCg1 ctr 0 and PLCbeta3 conf -1.
